Tests used:
[1] = target: Adenosine receptor A1 (Bos taurus) (UniProt P28190); assay: Displacement of [3H]DPCPX from bovine adenosine A1 receptor in bovine cortical membranes
Adenosine receptor A1 = target: T1, Adenosine receptor A1 (Bos taurus, UniProt P28190); assay: Displacement of [3H]DPCPX from adenosine A1 receptor in bovine cerebral cortical membranes; format: cell membranes
T1 sequence (P28190 whole entry): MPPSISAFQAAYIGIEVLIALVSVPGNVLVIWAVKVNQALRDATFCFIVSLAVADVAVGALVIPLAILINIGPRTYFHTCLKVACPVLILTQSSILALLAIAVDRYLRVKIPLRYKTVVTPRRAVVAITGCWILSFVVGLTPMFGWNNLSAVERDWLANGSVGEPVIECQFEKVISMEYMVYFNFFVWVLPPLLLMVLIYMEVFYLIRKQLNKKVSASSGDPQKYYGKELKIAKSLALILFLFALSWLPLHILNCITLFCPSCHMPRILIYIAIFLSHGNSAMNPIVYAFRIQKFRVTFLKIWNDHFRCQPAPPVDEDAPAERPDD
How it was run: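 [3H]DPCPX was displaced from A1 sites in bovine cortical membranes. Compounds were taken up in DMSO and diluted in assay buffer, with DMSO at 2% or less final. Ki used at least six concentrations across 3 orders of magnitude and was the mean ± SEM of three independent assays in triplicate.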

[2] = system: Adenosine receptor A2a (Bos taurus); assay: Displacement of [3HCGS21680 from adenosine A2A receptor in bovine striatal membranes at 10 uM

CCOC(=O)c1cnc2c(cnn2CC(Cl)c2ccccc2)c1N1CCCC1 (stereo unspecified)
Ki [1]: 0.1 µM

Cc1nnc2nc3ccccc3n2c1O
Ki [1]: 3.98 µM

CC(C)OC(=O)c1cnc2c(cnn2CC(Cl)c2ccccc2)c1N1CCCC1 (stereo unspecified)
Ki [1]: 1 µM
Ki (Adenosine receptor A1): 1.08 µM
inhibition [2]: 30%

Oc1cc(-c2ccccc2)nc2nc(Oc3ccccc3)ccc12
Ki [1]: 0.0251 µM

Oc1cc(-c2ccccc2)nc2nc(Cl)ccc12
Ki [1]: 0.000158 µM

O=c1n(-c2cccc(F)c2)nc2c(NC3CCCC3)nc3ccccc3n12
Ki [1]: 0.001 µM

CCOC(=O)c1cnc2c(cnn2CC(Cl)c2ccccc2)c1NCCc1cccc(Cl)c1 (stereo unspecified)
Ki [1]: 0.2 µM
Ki (Adenosine receptor A1): 0.178 µM

COc1ccc(-c2nnc3n(C)c4ccccc4n3c2=O)cc1
Ki [1]: 2 µM

Cn1c(=O)ccc2c(O)cc(-c3ccccc3)nc21
Ki [1]: 5.01 µM

O=c1c(Cc2ccccc2)nnc2n(Cc3ccccc3)c3ccccc3n12
Ki [1]: 0.251 µM

CCOC(=O)c1cnc2c(cnn2CC(Cl)c2ccccc2)c1NCCc1cccc(F)c1 (stereo unspecified)
Ki [1]: 0.0316 µM
Ki (Adenosine receptor A1): 0.033 µM
inhibition [2]: 25%

CCCCOC(=O)c1cnc2c(cnn2CC(Cl)c2ccccc2)c1N1CCCC1 (stereo unspecified)
Ki [1]: 2 µM
Ki (Adenosine receptor A1): 1.89 µM
inhibition [2]: 45%

O=C(OCC1CC1)c1cnc2c(cnn2CC(Cl)c2ccccc2)c1NCCc1ccccc1 (stereo unspecified)
Ki [1]: 0.0501 µM
Ki (Adenosine receptor A1): 0.048 µM
inhibition [2]: 54%

CCC(C)OC(=O)c1cnc2c(cnn2CC(Cl)c2ccccc2)c1NC1CC1 (stereo unspecified)
Ki [1]: 0.2 µM
Ki (Adenosine receptor A1): 0.197 µM
inhibition [2]: 33%

Cc1ccc2c(O)cc(-c3ccc(N)cc3)nc2n1
Ki [1]: 0.00631 µM

CCOC(=O)c1cnc2c(cnn2CC(Cl)c2ccccc2)c1N1CCOCC1 (stereo unspecified)
Ki [1]: 0.501 µM

CCCOC(=O)c1cnc2c(cnn2CC(Cl)c2ccccc2)c1NCc1ccccc1 (stereo unspecified)
Ki [1]: 1.26 µM
Ki (Adenosine receptor A1): 1.37 µM

O=c1c(-c2ccccc2)nnc2n(-c3ccccc3)c3ccccc3n12
Ki [1]: 0.02 µM

CC(C)OC(=O)c1cnc2c(cnn2CC(Cl)c2ccccc2)c1NCCc1ccc(Cl)cc1 (stereo unspecified)
Ki [1]: 0.0398 µM
Ki (Adenosine receptor A1): 0.041 µM
inhibition [2]: 27%

CCOC(=O)c1cnc2c(cnn2CC(Cl)c2ccccc2)c1NCCc1ccccc1Cl (stereo unspecified)
Ki [1]: 0.0794 µM
Ki (Adenosine receptor A1): 0.076 µM

CCCNc1nc(SC)nc2c1cnn2CC(Cl)c1ccccc1 (stereo unspecified)
Ki [1]: 1 µM

COc1cc(-c2ccccc2)nc2nc(C)ccc12
Ki [1]: 6.31 µM

O=c1[nH]nc2c(NCCc3ccccc3)nc3ccccc3n12
Ki [1]: 0.00501 µM

CCOc1ccc2c(OCC)cc(-c3ccccc3)nc2n1
Ki [1]: 0.316 µM

Cc1ccc2c(N)cc(-c3ccccc3)nc2n1
Ki [1]: 0.0158 µM

Oc1cc(-c2ccccc2)nc2ncccc12
Ki [1]: 0.0158 µM

Cc1ccc2c(NN)cc(-c3ccccc3)nc2n1
Ki [1]: 0.1 µM

COc1ccc(-c2nnc3nc4ccccc4n3c2O)cc1OC
Ki [1]: 2 µM

CCCc1cc(O)c2ccc(N)nc2n1
Ki [1]: 0.2 µM

CCCOC(=O)c1cnc2c(cnn2CC(Cl)c2ccccc2)c1NCCc1ccccc1 (stereo unspecified)
Ki [1]: 0.126 µM
Ki (Adenosine receptor A1): 0.13 µM

O=c1c(-c2ccco2)nnc2n(-c3ccccc3)c3ccccc3n12
Ki [1]: 0.316 µM

CC(C)OC(=O)c1cnc2c(cnn2CC(Cl)c2ccccc2)c1NCCc1cccc(Cl)c1 (stereo unspecified)
Ki [1]: 0.1 µM
Ki (Adenosine receptor A1): 0.1 µM
inhibition [2]: 14%

O=c1c(-c2ccco2)nnc2n(Cc3ccccc3)c3ccccc3n12
Ki [1]: 1 µM

CCOC(=O)c1cnc2c(cnn2CC(Cl)c2ccccc2)c1NCc1ccccc1 (stereo unspecified)
Ki [1]: 0.126 µM

O=c1n(-c2ccccc2)nc2c(NC3CCCC3)nc3ccccc3n12
Ki [1]: 0.000398 µM

CCCCNc1nc(SC)nc2c1cnn2CC(Cl)c1ccccc1 (stereo unspecified)
Ki [1]: 2 µM

Cc1ccc2c(O)cc(-c3ccc(F)cc3)nc2n1
Ki [1]: 0.00501 µM

CCn1c(-c2ccccc2)cc(=O)c2ccc(C)nc21
Ki [1]: 0.501 µM

Oc1cc(-c2ccccc2)nc2nc(NC3CCCCC3)ccc12
Ki [1]: 0.0794 µM

O=c1n(-c2cccc(F)c2)nc2c(NC3CCCCC3)nc3ccccc3n12
Ki [1]: 0.00501 µM

Cn1c2ccccc2n2c(=O)c(-c3ccccc3)nnc12
Ki [1]: 0.0631 µM

O=c1[nH]nc2c(NCc3ccccc3)nc3ccccc3n12
Ki [1]: 0.0501 µM

O=c1n(-c2ccccc2)nc2c(NC3CCCCC3)nc3ccccc3n12
Ki [1]: 0.00158 µM

CCOC(=O)c1cnc2c(cnn2CC(Cl)c2ccccc2)c1NCCc1ccccc1 (stereo unspecified)
Ki [1]: 0.0501 µM

Nc1nc2ccccc2n2c(=O)n(-c3ccccc3)nc12
Ki [1]: 0.01 µM

CC(C)OC(=O)c1cnc2c(cnn2CC(Cl)c2ccccc2)c1NCc1ccccc1 (stereo unspecified)
Ki [1]: 0.631 µM
Ki (Adenosine receptor A1): 0.559 µM

CCCc1cc(O)c2ccc(C)nc2n1
Ki [1]: 0.0501 µM

CC(=O)Nc1ccc2c(O)cc(-c3ccccc3)nc2n1
Ki [1]: 0.316 µM

Oc1ccc(-c2nnc3nc4ccccc4n3c2O)cc1
Ki [1]: 0.251 µM

Cn1c2ccccc2n2c(=O)c(-c3cccs3)nnc12
Ki [1]: 0.0794 µM

CSc1nc(NC2CCCCC2)c2cnn(CC(Cl)c3ccccc3)c2n1 (stereo unspecified)
Ki [1]: 6.31 µM

CCOc1ccc2c(O)cc(-c3ccccc3)nc2n1
Ki [1]: 0.00501 µM

CC(C)OC(=O)c1cnc2c(cnn2CC(Cl)c2ccccc2)c1N1CCOCC1 (stereo unspecified)
Ki [1]: 2 µM
Ki (Adenosine receptor A1): 1.82 µM

Nc1nc2ccccc2n2c(=O)n(-c3cccc(F)c3)nc12
Ki [1]: 0.0316 µM

Cc1cccc(-n2nc3c(N)nc4ccccc4n3c2=O)c1
Ki [1]: 0.02 µM

Cc1nnc2n(C)c3ccccc3n2c1=O
Ki [1]: 10 µM

COc1cc(-c2ccccc2)nc2c1ccc(=O)n2C
Ki [1]: 1.26 µM

CCCOC(=O)c1cnc2c(cnn2CC(Cl)c2ccccc2)c1N1CCCC1 (stereo unspecified)
Ki [1]: 3.16 µM
Ki (Adenosine receptor A1): 2.97 µM

O=C(Nc1nc2ccccc2n2c(=O)n(-c3ccc(Cl)cc3)nc12)c1ccccc1
Ki [1]: 0.1 µM

COC(=O)c1cnc2c(cnn2CC(Cl)c2ccccc2)c1NC1CC1 (stereo unspecified)
Ki [1]: 0.251 µM
Ki (Adenosine receptor A1): 0.251 µM

COc1ccc2c(O)cc(-c3ccccc3)nc2n1
Ki [1]: 0.00158 µM

CCOC(=O)c1cnc2c(cnn2CC(Cl)c2ccccc2)c1NC1CC1 (stereo unspecified)
Ki [1]: 0.126 µM

Oc1c(-c2ccccc2)nnc2nc3ccccc3n12
Ki [1]: 0.0794 µM

Cc1cc(O)c2ccc(N)nc2n1
Ki [1]: 10 µM

COc1ccc(-n2nc3c(N)nc4ccccc4n3c2=O)cc1
Ki [1]: 0.316 µM

Cc1cccc(-n2nc3c(NC4CCCCC4)nc4ccccc4n3c2=O)c1
Ki [1]: 0.00398 µM

O=c1n(-c2ccc(Cl)cc2)nc2c(NC3CCCCC3)nc3ccccc3n12
Ki [1]: 0.0794 µM

Oc1cc(-c2ccccc2)nc2nc(Br)ccc12
Ki [1]: 0.000794 µM

Oc1c(-c2ccco2)nnc2nc3ccccc3n12
Ki [1]: 0.251 µM

Cn1c2ccccc2n2c(=O)c(-c3ccco3)nnc12
Ki [1]: 0.794 µM

Cc1ccc2c(O)ccnc2n1
Ki [1]: 7.94 µM

Oc1ccc(-c2nnc3nc4ccccc4n3c2O)cc1O
Ki [1]: 0.501 µM

Cc1ccc2c(Cl)cc(-c3ccccc3)nc2n1
Ki [1]: 1 µM

CCCNc1c(C(=O)OCC)cnc2c1cnn2CC(Cl)c1ccccc1 (stereo unspecified)
Ki [1]: 0.1 µM

COC(=O)c1cnc2c(cnn2CC(Cl)c2ccccc2)c1NCc1ccccc1 (stereo unspecified)
Ki [1]: 0.126 µM
Ki (Adenosine receptor A1): 0.141 µM

O=C(Nc1ccccc1)Nc1nc2ccccc2n2c(=O)n(-c3ccc(Cl)cc3)nc12
Ki [1]: 0.0501 µM

Cn1c2ccccc2n2c(=O)c(-c3ccc(Cl)cc3)nnc12
Ki [1]: 10 µM

CSc1nc(NCCc2ccccc2)c2cnn(CC(Cl)c3ccccc3)c2n1 (stereo unspecified)
Ki [1]: 10 µM

Cc1ccc2c(NC3CCCCC3)cc(-c3ccccc3)nc2n1
Ki [1]: 0.0316 µM

Cc1cc(O)c2ccc(=O)[nH]c2n1
Ki [1]: 10 µM

CCOc1cc(-c2ccccc2)nc2nc(Br)ccc12
Ki [1]: 0.0501 µM

Cc1ccc2c(O)cc(-c3ccccc3)nc2n1
Ki [1]: 0.00501 µM

CN(C)c1ccc2c(O)cc(-c3ccccc3)nc2n1
Ki [1]: 0.000631 µM

From ChEMBL document CHEMBL1139469, “Synthesis and 3D QSAR of new pyrazolo[3,4-b]pyridines: potent and selective inhibitors of A1 adenosine receptors” (J Med Chem, 2005)
